ZTA counter – ZTA (EBV) inhibition in EBNA-1 counter-screen; P03206; ZTA-DNA binding, fluorescence polarization; inhibition, % at 11 µM; hit rate 0.15% among 320,000; AID 2234; in the data active means inhibition above about 33%
Target sequence (P03206 whole entry, looked up): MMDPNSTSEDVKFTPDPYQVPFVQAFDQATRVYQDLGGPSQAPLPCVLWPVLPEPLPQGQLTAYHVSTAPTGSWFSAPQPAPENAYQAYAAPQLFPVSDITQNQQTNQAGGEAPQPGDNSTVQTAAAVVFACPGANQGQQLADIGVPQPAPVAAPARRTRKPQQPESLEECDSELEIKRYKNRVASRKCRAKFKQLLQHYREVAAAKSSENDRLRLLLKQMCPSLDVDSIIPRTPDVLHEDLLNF
FID counter – counter-screen for HCV NS3 helicase inhibitors: DNA intercalator displacement; DNA fluorescent intercalator displacement, fluorescence; inhibition, % at 7.9 µM; hit rate 0.17% among 290,000; in the data active means inhibition above about 37%;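 further: higher means more ethidium bromide displaced from hairpin DNA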
NR3A LBD binder – NR3A (human) ligand-binding domain modulation; NR3A LBD differential scanning fluorimetry, Tm shift; 0% = protein alone, 100% = glycine-bound protein; Tm shift relative to glycine control, % at 25 µM; hit rate 2.5% among 340,000; AID 1259313;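 active means melting temperature shift of at least 10% of the positive control shift, at one fixed dose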
FGF22 binding – binders of recombinant human FGF22 by thermal shift; hit rate 1.5% among 340,000; activity (Tm shift, normalised), % at 9.99 µM; Q9HCT0; SYPRO orange fluorescence; percent of sucrose octasulfate shift, DMSO zero; AID 651658;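 active means mean Tm shift, scaled 0 neutral to 100 positive control, at about 1.3% or above, every replicate too, limit read from the data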
Target sequence (Q9HCT0 whole entry, looked up): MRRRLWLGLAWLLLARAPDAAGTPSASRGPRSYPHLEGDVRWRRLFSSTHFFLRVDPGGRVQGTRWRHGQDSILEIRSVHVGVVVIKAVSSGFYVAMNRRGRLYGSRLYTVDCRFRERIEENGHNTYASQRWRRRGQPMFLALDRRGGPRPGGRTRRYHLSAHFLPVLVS
EBNA-1 inhibitor – blocks EBNA-1 binding to DNA. EBNA-1 DNA binding, fluorescence polarization. inhibition, % at 14.8 µM. AID 1950. hit rate 0.34% among 300,000; in the data active means inhibition above about 28%
NS3 helicase inh – HCV NS3 helicase inhibition. NS3 helicase DNA unwinding, Cy5 molecular beacon fluorescence. inhibition, % at 10.9 µM. hit rate 0.56% among 290,000. AID 1800;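 active means inhibition above the mean of all tested compounds plus 3 SD, set per campaign, cut at about 35% in these data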
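Material: hepatitis C virus NS3 helicase domain fragment enzyme; measured by: Cy5 fluorescence, 0 and 60 min reads; control set: DMSO and thioflavine S; incubation: 60 min unwinding reaction at 25 °C after ATP addition; read-out basis: % inhibition from 60/0 min fluorescence ratio, DMSO 0%, thioflavine S 100%; repeats: singlicate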
A number is an active result; n = inactive; x = no result shown. Sampled rows, rich in hits. Any-hit rate of the full collection: about 3.6%.

SMILES	ZTA counter	FID counter	NR3A LBD binder	FGF22 binding	EBNA-1 inhibitor	NS3 helicase inh
Cc1nn(-c2ccccc2)c(Cl)c1/C=N/NS(=O)(=O)c1ccc(Br)cc1	n	n	17	x	n	n
CN1/C(=C\C(=O)Nc2ccc(Cl)cc2)C(C)(C)c2ccccc21	n	n	n	43.6	n	n
CCCNC(=O)c1cc(C2CCCCN2C(=O)c2ccc3c(c2)CCO3)on1 (stereo not given)	x	x	x	43.0	x	x
O=C(Nc1ccc(Cl)c([N+](=O)[O-])c1)Nc1nc2ccccc2s1	n	n	x	x	n	n
C[C@H](CO)N1C[C@H](C)[C@H](CN(C)C(=O)c2ccccc2)OCCCC[C@H](C)Oc2ccc(NC(=O)Nc3ccccc3)cc2C1=O	x	x	x	n	x	x
S=C(NCc1cccs1)Nc1cc(Cl)cc(Cl)c1	n	n	12	n	n	n
O=S(=O)(c1ccc(OCC2CO2)cc1)c1ccc(OCC2CO2)cc1 (stereo not given)	n	n	n	43	n	n
O=C(Nc1ccccc1C(=O)NC(Cc1ccc(O)cc1)C(=O)O)c1ccccc1 (stereo not given)	n	n	n	44	n	n
Oc1ccc(/C=N/Nc2nc(-c3ccc(Cl)cc3)cc(C(F)(F)F)n2)cc1	n	n	31.6	n	n	n
C[C@H]1CN([C@@H](C)CO)C(=O)c2cc(NS(=O)(=O)c3ccc(F)cc3)ccc2O[C@@H]1CN(C)Cc1ccc(Oc2ccccc2)cc1	x	x	x	n	x	x
CN(Cc1ccc(F)cc1)C(=O)c1ccc(NS(=O)(=O)c2ccccc2)cc1	n	x	13	x	n	x
Cc1c(Cl)c([N+](=O)[O-])nn1Cc1ccc(C(=O)Nc2ccc(Cl)cn2)o1	n	n	n	x	n	n
C[C@@H]1CN([C@H](C)CO)C(=O)c2cc(C3=CCCC3)cnc2O[C@H]1CN(C)S(=O)(=O)c1cn(C)cn1	x	x	x	n	x	x
COc1ccc(/C=C2\C(=O)N(c3nc(-c4ccc(Br)cc4)cs3)N=C2c2ccccc2)cc1	x	n	x	x	x	n
CC(=O)Nc1cccc(NC(=O)C2CC(=O)N(C3CCCCC3)C2)c1 (stereo not given)	n	n	n	n	n	n
O=C(CSc1ccccn1)Nc1ccc2c(c1)oc1ccccc12	n	n	26.0	x	n	n
CCS(=O)(=O)Nc1ccc2c(c1)C(=O)N(C)C[C@H](OC)[C@@H](C)CN(CC1CCCCC1)[C@H](C)CO2	x	x	x	n	x	x
N#Cc1c(NC(=O)C2CC(c3ccccc3O)=NO2)sc2c1CCC2 (stereo not given)	n	n	n	n	34	n
COc1cc(S(=O)(=O)N2CCOCC2)ccc1NC(=O)COC(=O)/C=C/c1cc(OC)c(OC)c(OC)c1	x	x	n	43	x	x
CCOc1ccc(C2Nc3ccc4ccccc4c3-c3c2c(=O)oc2ccccc32)cc1 (stereo not given)	n	n	14	x	n	n
Cc1ccc(C)c(NC(=O)c2ccccc2NS(=O)(=O)c2cc([N+](=O)[O-])ccc2C)c1	n	n	17	n	n	n
O=C1O[C@H](c2ccccc2)[C@H](c2ccccc2)N2[C@H]1[C@@H](C(=O)NC[C@H](O)c1ccccc1)[C@]1(C(=O)Nc3ccc(C#CCCO)cc31)[C@H]2c1ccc(OCCO)cc1	x	x	x	n	x	x
CC(C)(C)C(=O)Nc1ccc(S(=O)(=O)N2CCC(c3nc4ccccc4[nH]3)CC2)cc1	n	x	20	n	n	x
COc1ccc(/C=C/c2nc(N)nc(-c3ccccc3O)n2)cc1	n	n	72	n	n	n
O=C(Nc1ccc(C(=O)O)cc1)Nc1cccc([N+](=O)[O-])c1	n	n	n	n	n	n
SMILES	ZTA counter	FID counter	NR3A LBD binder	FGF22 binding	EBNA-1 inhibitor	NS3 helicase inh
O=C(N/N=C/c1cccc(C(F)(F)F)c1)c1cc2c(s1)-c1ccccc1CC2	n	n	14	x	n	n
Cc1ccc(C(=O)NCCSC2CCCCC2)cc1S(=O)(=O)Nc1ccccc1	n	n	16	n	n	n
C[C@@H](NC(=O)[C@H]1N[C@H]2c3ccc(-c4cncnc4)c(=O)n3C[C@H]2[C@@H]1CO)c1ccccc1	x	x	x	n	x	x
C[C@@H]1CCCCO[C@H](CN(C)C(=O)Nc2ccc3c(c2)OCO3)[C@@H](C)CN([C@H](C)CO)C(=O)c2cc(NS(C)(=O)=O)ccc2O1	x	x	x	n	x	x
O=C(COc1ccc(Br)cc1Br)NC(=S)N1CCCc2ccccc21	42	n	n	x	n	n
CN(C)S(=O)(=O)c1ccc(NC(=O)c2cc3ccccc3o2)cc1	n	n	31	x	n	n
COc1cccc(/C=C2\SC(=S)N(CCC(=O)Nc3ccc(O)cc3)C2=O)c1	n	n	n	n	n	n
CCOC(=O)c1c(Nc2ccc(Cl)cc2)sc(/C=C2\C=Nc3ccccc32)c1O	n	n	n	n	n	n
COCC(=O)N(C)C[C@H]1Oc2cc(C#CCN(C)C)ccc2S(=O)(=O)N([C@@H](C)CO)C[C@@H]1C	x	x	x	n	x	x
CC=Cc1ccc2n(c1=O)C[C@@H]1[C@@H](CO)[C@H](C(=O)N3CCCCC3)N(C(=O)CC)[C@H]21 (mixture of isomers)	x	x	x	n	x	x
COCC(=O)N(C[C@H]1N[C@H](CO)[C@@H]1c1ccc(-c2cccnc2)cc1)C(C)C	x	x	x	n	x	x
Cc1ccccc1OCC(=O)NNC(=O)CCN1C(=O)c2ccccc2C1=O	n	n	n	43	n	n
CCCN1[C@@H]2Cn3c(ccc(-c4cccc(OC)c4)c3=O)[C@H]1[C@@H](C(=O)NCC)[C@@H]2CO	x	x	x	n	x	x
O=C(NCC1CC1)[C@H]1[C@H](CO)[C@H]2Cn3c(ccc(-c4ccccc4F)c3=O)[C@@H]1N2Cc1cccnc1	x	x	x	n	x	x
CO[C@@H]1CN(C)C(=O)c2cc(NC(=O)CC(F)(F)F)ccc2OC[C@H](C)N(S(=O)(=O)c2cn(C)cn2)C[C@@H]1C	x	x	x	n	x	x
C[C@@H]1CN([C@@H](C)CO)C(=O)c2cc(-c3cccc(F)c3)cnc2O[C@H]1CN(C)C(=O)C1CCCCC1	x	x	x	n	x	x
NC(=O)c1cc(-c2ccncc2)nc2ccc(Cl)cc12	n	n	n	n	n	n
CCC(C)NS(=O)(=O)c1ccc(NC(=O)C2CCCO2)cc1 (stereo not given)	n	n	n	43.2	n	n
CCCC(=O)Nc1cccc(-c2cn3cccnc3n2)c1	n	n	n	n	n	n
CCOC(=O)c1c(-c2ccccc2)oc2ccc(O)c(CN3CCOCC3)c12	n	n	n	x	n	n
O=C(N/N=C/c1cc(Br)c(O)c(Br)c1)c1cc2c(ccc3ccccc32)o1	x	n	n	n	x	n
Cc1ccc(NC(=O)Nc2nc3ccc(S(C)(=O)=O)cc3s2)cc1	x	x	28	n	x	x
COc1ccc(NC(=O)CC2C(=O)N(c3ccc(Cl)cc3)C(=S)N2NC(=O)c2cccc(F)c2)cc1 (stereo not given)	n	n	16	n	n	n
O=S(=O)(Nc1cc(S(=O)(=O)N2CCOCC2)ccc1N1CCOCC1)c1ccc2c(c1)OCCO2	n	n	n	44	n	n
C[C@H](CO)N1C[C@H](C)[C@H](CN(C)C(=O)C2CCC2)Oc2cc(C#CC3CC3)ccc2S1(=O)=O	x	x	x	n	x	x

Source: PubChem
